# Measured values collected from several papers.
# Target: Cyclin-dependent kinase 15 (CDK15, Homo sapiens, UniProt Q96Q40)
SMILES,assay,conditions,remaining binding
CS(=O)(=O)c1cc(C2(NC(=O)c3cncc4c3cnn4-c3ccc(F)cc3)CC2)ccn1,"cell-free assay, competition with immobilised ligand",1 µM,100%
CN(C)c1nccc(-c2cnc3ncccn23)n1,binding,1 µM,83%
O=C(c1ccc(Nc2ncc(Cl)c(-c3ccc(Cl)s3)n2)cc1)N1CCC(N2CCCC2)CC1,"binding, competition with immobilised ligand",1 µM,43%
Cc1cnn2ncc(-c3ccnc(N(C)C)n3)c2c1,binding,1 µM,100%
COc1ncc2cc3ccccc3nc2c1C#N,"cell-free assay, competition with immobilised ligand",5 µM,99%
O=C(NCCCN1CCOCC1)c1ccc(Nc2nccc(-c3cc4ccccc4s3)n2)cc1,"binding, competition with immobilised ligand",1 µM,87%
N[C@@H]1CCN(c2nccc(-c3cnn4ncccc34)n2)C1,binding,1 µM,100%
CN(C)CC#Cc1ccc(OCCCc2sc(N3CCc4cccc(C(=O)Nc5nc6ccccc6s5)c4C3)nc2C(=O)O)c(F)c1,"cell-free assay, competition with immobilised ligand",1 µM,100%
CN(C)c1nccc(-c2cnn3ncccc23)n1,binding,1 µM,100%
Cn1nc(C(=O)NCc2ccc(C(=O)O)cc2)cc1-c1ccc2[nH]ccc2c1,"cell-free assay, competition with immobilised ligand",0.1 µM,95%
O=C(Nc1c[nH]nc1C(=O)NC1CCNCC1)c1cc(F)cc(F)c1,"binding, competition with immobilised ligand",1 µM,79%
CC1CCCN1c1nccc(-c2cnn3ncccc23)n1 (stereo not shown),binding,1 µM,100%
CCOC(=O)c1cc2cc(-c3cc(C(=O)NCc4ccc(C(=O)O)cc4)nn3C)ccc2[nH]1,"cell-free assay, competition with immobilised ligand",0.1 µM,93%
O=C(c1ccc(Nc2ncc(Cl)c(-c3cc4ccccc4s3)n2)cc1)N1CCC(N2CCCC2)CC1,"binding, competition with immobilised ligand",1 µM,70%
CNC(=O)[C@@H]1CC[C@@H](n2c(-c3ccc4cnccc4c3)nc3ccc(C(=O)NCc4cccc(C(N)=O)c4)cc32)C1,"binding, competition with immobilised ligand",1 µM,100%
CN(C)c1ncc(F)c(-c2cnn3ncccc23)n1,binding,1 µM,100%
O=S(=O)(NC1CCC(c2cc(F)ccc2F)(S(=O)(=O)c2ccc(Cl)cc2)CC1)C(F)(F)F (stereo not shown),"cell-free assay, competition with immobilised ligand",1 µM,100%
CN(CCCC(F)(F)F)c1nccc(-c2cnn3ncccc23)n1,binding,1 µM,100%
c1cncc(-c2cccc(Nc3nccc(NC4CCCCC4)n3)c2)c1,"binding, competition with immobilised ligand",10 µM,76%
C[C@@H](c1ccc(-n2cnc3c(N)ncnc32)cc1)N1CCc2nn(C)c(Cc3ccccc3)c2C1=O,"binding, competition with immobilised ligand",0.1 µM,86%
O=C(NCCCC1CCCCC1)c1ccc(CNC(=O)c2cnn(-c3ccccc3)c2C(F)(F)F)cc1,"cell-free assay, competition with immobilised ligand",0.1 µM,77%
Nc1ncc2c(n1)-c1c([nH]c3ccc(C#CC4CC4)cc13)CCCC2,"binding, competition with immobilised ligand",1 µM,96%
